From ChEMBL document CHEMBL1151718, “Design, synthesis, and biological characterization of a caspase 3/7 selective isatin labeled with 2-[18F]fluoroethylazide” (J Med Chem, 2008) come the findings set out here.

The nature of data set [1]: Lipophilicity, log P of the compound. Type of data set: physicochemical. Particulars: octanol/water.
The target in data set [2] is T1, Caspase-3 (Mus musculus) (UniProt P70677).
T1 sequence (whole entry): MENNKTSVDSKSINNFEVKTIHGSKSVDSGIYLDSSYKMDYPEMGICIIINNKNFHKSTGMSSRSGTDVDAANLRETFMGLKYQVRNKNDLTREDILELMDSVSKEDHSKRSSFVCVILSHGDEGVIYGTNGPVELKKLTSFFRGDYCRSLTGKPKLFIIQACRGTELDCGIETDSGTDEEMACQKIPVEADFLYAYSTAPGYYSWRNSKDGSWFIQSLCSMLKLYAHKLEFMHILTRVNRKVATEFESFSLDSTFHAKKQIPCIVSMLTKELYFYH
The data set is described as follows: Inhibition of caspase 3 in mouse RIF1 cells assessed as disruption of cisplatin-stimulated PARP induction by Western blot. Type of data set: cell-based. Particulars: RIF-1. The gist of the method: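 RIF-1 murine fibrosarcoma cells were pretreated 15 min with caspase inhibitors (Z-VAD-FMK 100 µM as control), then given cisplatin 100 µM for 48 h. Lysates were made in RIPA with protease/phosphatase inhibitors, and 30 µg protein was run on 4–12% SDS-PAGE and blotted to PVDF. Probed with anti-cleaved PARP (89 kDa fragment) and α-tubulin loading control, detected by ECL.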

Data set [3] concerns the target T2, Caspase-3 (Homo sapiens, UniProt P42574).
T2 sequence (P42574 whole entry): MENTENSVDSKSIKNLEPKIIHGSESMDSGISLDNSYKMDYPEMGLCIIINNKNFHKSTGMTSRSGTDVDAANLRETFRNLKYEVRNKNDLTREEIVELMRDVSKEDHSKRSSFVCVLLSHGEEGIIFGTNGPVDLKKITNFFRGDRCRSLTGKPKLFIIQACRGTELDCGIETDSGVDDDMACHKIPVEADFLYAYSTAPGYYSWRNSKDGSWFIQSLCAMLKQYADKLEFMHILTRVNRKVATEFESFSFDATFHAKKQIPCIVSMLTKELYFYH
The data set is described as follows: Inhibition of human recombinant caspase 3 assessed as accumulation of 7-amino-4-methylcoumarin substrate. The gist of the method: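 Substrates at 10 µM: Ac-DEVD-AMC (caspase 3), Ac-VEID-AMC (caspase 6), Ac-IETD-AMC (caspase 8), added after 10 min preincubation with inhibitor (5 pM–500 µM). Duplicates, two runs; EC50 by nonlinear regression.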

Data set [4] deals with Plasma. The experiment in a line: Metabolic stability in […] mouse plasma assessed as ratio of peak to total radioactivity present on chromatogram at 3.7 MBq, iv after 15 mins. Type of data set: ADME, organism-based. Particulars: in vivo, 0.25 h. An outline of the steps: (§1)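 [¹⁸F]15 (7.4 MBq) injected iv into non-tumor-bearing C3H/hej mice. Plasma and liver were snap-frozen, extracted with ice-cold acetonitrile (liver homogenized), centrifuged and dried. Extracts were analyzed by reverse-phase C18 radio-HPLC (ammonium formate/methanol:acetonitrile gradient). Percent parent = parent peak relative to total chromatogram radioactivity. Plasma: average of 3 studies per time point; liver: individual results from two samples.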

The subject of data set [5] is Liver. The data set is described as follows: Metabolic stability […] mouse liver assessed as ratio of peak to total radioactivity present on chromatogram at 3.7 MBq, iv after 2 mins. Type of data set: ADME, organism-based. Particulars: in vivo. An outline of the steps:
as §1

Data set [6] can be described thus: Increase in drug uptake in mouse RIF1 cells after 60 mins relative to control. Particulars: rif-1, 1 h. Type of data set: ADME, cell-based. The gist of the method:
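RIF-1 murine fibrosarcoma cells, plated in triplicate 2–3 days ahead, were exposed to CDDP at 100 µM or to vehicle (0.1% DMSO) for 48 h. About 10 µCi/well of the 18F tracer was then taken up for 60 min at 37 °C. Cells were collected, washed, resuspended in PBS and gamma-counted. Decay-corrected counts/min were normalised to mg protein (BCA), and the treated level was compared with the untreated one.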

For data set [7], the system named is Plasma. The experiment in a line: Metabolic stability in […] mouse plasma assessed as ratio of peak to total radioactivity present on chromatogram at 3.7 MBq, iv after 2 mins. Type of data set: ADME, organism-based, RIF-1. Particulars: in vivo, in the assay text read “7.4 MBq” for “3.7 MBq”. An outline of the steps: as §1
Data set [8] can be described thus: Metabolic stability in mouse liver S9 fraction at pH 7.4. Type of data set: ADME, subcellular. Particulars: s9, pH 7.4. An outline of the steps:
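Mouse liver homogenized in 50 mM Tris–150 mM KCl–HCl pH 7.4 and spun at 10000g for 30 min to give S9. Compound (10 µL of 10 mM stock) was incubated with S9 (20 µL of 33.26 mg/mL) and 0.5 mM NADPH in Tris-HCl pH 7.4 (1 mL total), 60 min at 37 °C in air. Stopped with ice-cold acetonitrile and analyzed by gradient reverse-phase HPLC.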

The target in data set [9] is T3, Caspase-7 (Homo sapiens, UniProt P55210).
T3 sequence (P55210 whole entry): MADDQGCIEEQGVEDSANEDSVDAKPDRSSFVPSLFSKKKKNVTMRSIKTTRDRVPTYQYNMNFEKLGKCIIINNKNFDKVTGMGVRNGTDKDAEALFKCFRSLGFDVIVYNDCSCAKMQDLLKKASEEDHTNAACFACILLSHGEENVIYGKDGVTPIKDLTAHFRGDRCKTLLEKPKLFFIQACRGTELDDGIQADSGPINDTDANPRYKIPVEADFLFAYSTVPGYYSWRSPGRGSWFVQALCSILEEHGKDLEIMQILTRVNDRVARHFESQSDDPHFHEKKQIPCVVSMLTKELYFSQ
The experiment in a line: Inhibition of human recombinant caspase 7 assessed as accumulation of 7-amino-4-methylcoumarin substrate. The gist of the method:
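Isatin (5 pM–500 µM, 9 levels) preincubated 10 min, then Ac-DEVD-AMC (10 µM final) added for 30 min. 7-AMC fluorescence read at ex 355/em 460 nm against no-enzyme controls. EC50 by nonlinear regression; duplicates, two runs.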

Data set [10] addresses T4, Caspase-1 (Homo sapiens, UniProt P29466).
T4 sequence (P29466 whole entry): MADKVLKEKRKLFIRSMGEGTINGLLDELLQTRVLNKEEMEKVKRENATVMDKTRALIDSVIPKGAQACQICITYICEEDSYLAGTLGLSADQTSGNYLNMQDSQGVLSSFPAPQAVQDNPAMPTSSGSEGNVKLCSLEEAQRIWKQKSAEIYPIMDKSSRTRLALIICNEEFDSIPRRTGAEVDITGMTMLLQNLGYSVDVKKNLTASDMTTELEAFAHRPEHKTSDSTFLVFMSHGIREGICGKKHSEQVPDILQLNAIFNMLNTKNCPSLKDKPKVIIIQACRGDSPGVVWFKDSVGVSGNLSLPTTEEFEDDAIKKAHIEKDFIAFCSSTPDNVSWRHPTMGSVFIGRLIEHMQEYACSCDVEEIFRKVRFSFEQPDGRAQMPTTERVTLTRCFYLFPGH
The data set is described as follows: Inhibition of human recombinant caspase 1 assessed as accumulation of 7-amino-4-methylcoumarin substrate. An outline of the steps: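 Recombinant human caspase 1 (0.5 units) at 37 °C in 100 mM HEPES pH 7.4, 0.1% CHAPS, 100 mM NaCl, 5 mM 2-mercaptoethanol, 2 mM EDTA, 10% sucrose, 5% DMSO final. Inhibitor (5 pM–500 µM, 9 concentrations) preincubated 10 min before adding 10 µM Ac-YVAD-AMC for 30 min. 7-AMC fluorescence read at ex 355/em 460 nm against no-enzyme controls. Duplicates, two runs; EC50 by nonlinear regression.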

The target of data set [11] is T5, Caspase-6 (Homo sapiens, UniProt P55212).
T5 sequence (P55212 whole entry): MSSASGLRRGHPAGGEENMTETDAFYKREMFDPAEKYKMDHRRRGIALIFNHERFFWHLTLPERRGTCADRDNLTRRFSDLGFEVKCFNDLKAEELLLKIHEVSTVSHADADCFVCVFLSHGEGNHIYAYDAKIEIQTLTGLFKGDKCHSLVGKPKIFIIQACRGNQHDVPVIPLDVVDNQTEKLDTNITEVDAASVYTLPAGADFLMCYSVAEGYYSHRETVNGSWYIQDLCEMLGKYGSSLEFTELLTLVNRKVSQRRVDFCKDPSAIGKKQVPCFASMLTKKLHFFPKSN
The data set is described as follows: Inhibition of human recombinant caspase 6 assessed as accumulation of 7-amino-4-methylcoumarin substrate. An outline of the steps:
(§2)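 Substrates at 10 µM: Ac-DEVD-AMC (caspase 3), Ac-VEID-AMC (caspase 6), Ac-IETD-AMC (caspase 8), added after 10 min preincubation with inhibitor (5 pM–500 µM). 7-AMC read after 30 min at ex 355/em 460 nm. Duplicates, two runs; EC50 by nonlinear regression.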

In data set [12] the target is Caspase-8 (Homo sapiens, UniProt Q14790). The experiment in a line: Inhibition of human recombinant caspase 8 assessed as accumulation of 7-amino-4-methylcoumarin substrate. The gist of the method: as §2
Chain of Caspase-8 (Q14790 217-374 limits assumed): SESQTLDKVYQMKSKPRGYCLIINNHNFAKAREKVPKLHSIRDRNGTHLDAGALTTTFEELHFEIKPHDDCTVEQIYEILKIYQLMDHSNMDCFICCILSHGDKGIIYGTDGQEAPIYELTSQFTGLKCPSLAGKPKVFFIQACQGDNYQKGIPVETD
Chain of Caspase-8 (Q14790 385-479 limits assumed): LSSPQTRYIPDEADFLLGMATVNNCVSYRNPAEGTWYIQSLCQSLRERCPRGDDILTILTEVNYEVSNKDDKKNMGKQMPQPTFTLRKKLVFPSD
The nature of data set [13]: Chemical stability assessed as half life. Type of data set: physicochemical.

The source made the active and inactive calls.

In data set [1], `O=C1C(=O)N(Cc2cn(CCF)nn2)c2ccc(S(=O)(=O)N3CCC[C@H]3COc3ccc(F)cc3F)cc21` showed a logP of 1.61.

As for `O=C1C(=O)N(Cc2ccc(I)cc2)c2ccc(S(=O)(=O)N3CCC[C@H]3COc3ccccc3)cc21`, the result in [2] was inactive.

In the case of `O=C1C(=O)N(Cc2ccc(F)cc2)c2ccc(S(=O)(=O)N3CCC[C@H]3COc3ccccc3)cc21`, the concentration for a half-maximal effect (EC50) in [3] was found to be 50.5 nM.

Take `O=C1C(=O)N(Cc2cn(CC[18F])nn2)c2ccc(S(=O)(=O)N3CCC[C@H]3COc3ccc(F)cc3F)cc21`: the Activity is 61.3% in [4], 35.7% in data set [5] and 86.1% in [7]. For the same compound, in data set [6], the “fold change (FC)” value is 1.5.

In the case of `O=C1C(=O)N(Cc2ccc(F)cc2)c2ccc(S(=O)(=O)N3CCCC3)cc21`, the Stability result in data set [8] is reported as “Stable”.

Turning to `O=C1C(=O)N(Cc2ccc(F)cc2)c2ccc(S(=O)(=O)N3CCC[C@H]3COCc3cn(CCF)nn3)cc21`, the EC50 in data set [3] was 12.6 nM; in data set [9], 18.3 nM; in [10] it was > 5 µM; in [11] it was > 5 µM; in data set [12], > 5 µM.

For the compound `O=C1C(=O)N(Cc2ccc([125I])cc2)c2ccc(S(=O)(=O)N3CCC[C@H]3COc3ccccc3)cc21`, in [13], the half-life was 59.9 days.

For `O=C1C(=O)N(Cc2ccc(F)cc2)c2ccc(S(=O)(=O)N3CCC[C@H]3COC3CCOCC3)cc21`, in data set [3], the concentration for a half-maximal effect (EC50) was 10.7 nM.

The term logP denotes the decadic logarithm of the partition coefficient of the neutral form, usually between octanol and water. A word on the EC50: it is the concentration at which the effect is half-maximal. Broadly, the half-life is the time needed for the level to fall by half in the phase considered.
